# Laboratory results reported in the RNAGym collection of RNA variant scans (doi:10.1038/s41586-018-0170-7).
# B1: tRNA (parent)
# chain: GUUCCGUUGGCGUAAUGGUAACGCGUCUCCCUCCUAAGGAGAAGACUGCGGGUUCGAGUCCCGUACGGAACG
# Variants of: B1
# Assay: yeast fitness, log relative to wild type (ln ratio); higher = fitter; tRNA-Arg(CCU), competitive growth, 37 C, 1 M NaCl
# Method in brief: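 For each genotype, fitness is defined as the natural log of its generation number over the wild type's. The tRNA-Arg(CCU) variant library was on a HIS3 centromeric plasmid in BY4742 with the chromosomal gene removed, and pools were first grown 4 generations in SC-HIS at 30 °C and then ~6.5 generations (~26.5 h) in SC-HIS 1M NaCl at 37 °C. Generations were calculated from OD-scaled log2 output/input frequency, weighted by inverse variance across replicates, using counts from 125 bp paired-end Illumina sequencing.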
row,Variant,yeast fitness (ln)
1,G1A U2G A43C C66A A69G A70G C71U,-0.329
2,G6A C66U A69G C71U,-0.085
3,U2G G6U C27U C46U C66A A70G C71U,-0.168
4,G1A U2G G6U C27U C46U C66U A69G C71U,-0.434
5,U2C G6U C27U A43C C66U A69G A70G,-0.426
6,G1A U2C G6A C27U A43C C46U C66U A69G A70G C71U,-0.0617
7,G1A G6U A43C C66U,-0.232
8,C66U A69G C71U,-0.166
9,G6A C27U C46U A70G,-0.132
10,U2C G6A A43C C46U A70G C71U,-0.112
11,G1A U2G G6A A43C C71U,-0.276
12,G1A U2G A43C A70U C71U,-0.0335
13,G1A U2C G6U A43C C46U A69G A70U C71U,-0.343
14,U2G C27U A43C C46U C66A,-0.124
15,U2G A43C C66A,-0.0672
16,U2G C27U A43C C46U A69G A70U C71U,-0.295
17,G1A U2C C27U C46U A70U C71U,-0.155
18,U2C G6U C27U A43C C46U A70G,-0.204
19,U2G G6U C27U A69G A70U,-0.227
20,U2G G6A A43C C46U A69G A70U C71U,-0.347
21,G1A U2G C27U C46U C66U A70U,-0.123
22,G1A U2C G6U C66U A69G A70G,-0.362
23,G1A C46U A69G A70U C71U,-0.359
24,U2G G6U C27U A43C C46U C66U A70G,-0.311

row,Variant,yeast fitness (ln)
1,U2C G6A C27U A69G A70U,-0.115
2,G1A G6A C66U A69G A70G,-0.235
3,G1A G6U A43C C46U C66A,-0.278
4,G1A U2G G6A C27U A43C A70U C71U,-0.365
5,U2C G6U C27U A43C C46U C66A A70G,-0.0237
6,G1A U2G G6U A43C C46U C66U A70G C71U,-0.418
7,G6U C27U A43C A69G A70U C71U,-0.462
8,G1A G6U C27U C66A A69G A70U C71U,-0.223
9,G1A U2G G6A C66U A69G A70G,-0.282
10,U2G G6U A43C C46U A69G A70U,-0.194
11,U2G G6A C46U C66A A69G A70G C71U,-0.193
12,U2C G6A A70U C71U,-0.0821
13,U2G G6U C46U A69G A70G C71U,-0.217
14,U2C G6A A43C A69G A70G,-0.0768
15,U2G G6A C46U C66U A70G,-0.0322
16,G1A U2C G6A C27U A43C A70U,-0.0697
17,U2C G6U A43C C66U A70U,-0.194
18,G1A G6A C27U A43C A69G A70U C71U,-0.684
19,G1A G6U C27U A43C C46U C66U A70U C71U,-0.471
20,G1A U2G G6U A43C C46U A70G C71U,-0.338
21,G1A U2G G6U A69G A70G,-0.183
22,G6U A43C C46U C66U A69G A70G C71U,-0.325
23,U2C A43C C46U A69G A70G C71U,-0.00607
24,G6A A43C A70G C71U,-0.283

row,Variant,yeast fitness (ln)
1,U2C C27U A43C C46U A69G A70G,-0.0239
2,G1A G6U A43C A69G A70G,-0.54
3,G1A U2C C27U A43C C66U A70U,-0.179
4,G1A G6U A43C C46U C66A A69G A70U,-0.474
5,U2C G6A C27U C46U C66A A69G A70U C71U,-0.384
6,G6A C66U A70U,-0.0184
7,G1A G6U C27U A43C A69G A70U C71U,-0.58
8,U2G C27U C66U A69G C71U,-0.282
9,U2G G6A C27U A43C C46U A69G C71U,-0.22
10,G1A U2C A43C C46U A70G,-0.00269
11,G1A G6U C27U A43C C46U C66A A70U,-0.359
12,G1A U2G A43C C46U A69G A70U,-0.132
13,G6U C27U A43C C46U C66A A69G A70G,-0.471
14,U2G G6U A69G A70G C71U,-0.235
15,U2C C27U A43C A69G A70U,-0.136
16,A43C C46U C66A A69G A70G C71U,-0.103
17,U2G C46U C66A A70U,-0.0904
18,G6A C27U A43C C46U C66U A69G A70G,-0.369
19,U2C G6A C27U C46U C66U,-0.136
20,G1A U2G G6A C66U C71U,-0.146
21,U2G G6U C27U C46U C66A A69G A70U,-0.0283
22,G1A G6A C66A A70G C71U,-0.267
23,U2C G6U A43C C46U A70G,-0.113
24,A43C C66U A70U,-0.105

row,Variant,yeast fitness (ln)
1,G1A U2G C27U A43C C46U C66A A69G A70G,-0.146
2,G1A U2G G6A C27U C46U C66A A70U C71U,-0.249
3,G1A U2C G6U C27U C66U A69G A70G C71U,-0.251
4,U2G G6U C27U C46U C66U C71U,-0.246
5,G1A U2G C27U A43C C66U A69G A70U,-0.363
6,G1A U2G C27U A43C C46U A70G C71U,-0.223
7,G1A U2G G6U A43C C46U A70U C71U,-0.226
8,G1A U2G C27U C46U A69G C71U,-0.206
9,U2C G6A C27U A70U C71U,-0.141
10,G6U A43C A69G C71U,-0.389
11,G6A A43C C46U C71U,-0.117
12,G1A U2C A43C C46U A69G A70G C71U,-0.00408
13,G1A U2G G6U C27U C46U C66U A70U C71U,-0.334
14,G1A G6A C27U C46U A70U C71U,-0.258
15,G1A G6U C27U A43C C46U C66U C71U,-0.364
16,G6A C27U C66U A70U,-0.188
17,U2G G6A C27U C46U C66U A70G C71U,-0.165
18,G1A U2G A43C A69G C71U,-0.219
19,G1A G6U C27U A43C C66U,-0.362
20,G1A U2G C27U A43C C66U A70U,-0.282
21,U2C G6U C27U A43C C46U A69G C71U,-0.187
22,U2G A69G C71U,-0.101
23,G1A C27U A70U C71U,-0.34
24,G6U C27U A43C C46U C66U A69G A70U,-0.416

row,Variant,yeast fitness (ln)
1,G6A C27U A70G,-0.148
2,U2G G6A C27U C46U C66U A69G A70G C71U,-0.216
3,G1A C27U C66U C71U,-0.322
4,U2C G6A A43C C66U A69G A70U,-0.232
5,G1A C27U C46U A69G,-0.304
6,U2C G6U C46U A69G C71U,-0.0672
7,G1A G6U C66U A70G C71U,-0.272
8,U2C G6A C27U A43C C46U C66A C71U,-0.216
9,U2C G6U A69G C71U,-0.0844
10,U2C G6U A43C C46U C66A A69G A70G,-0.0147
11,U2G G6A A43C C71U,-0.195
12,U2C G6A C66U A69G A70G,-0.0273
13,U2C G6U C46U C66U A69G C71U,-0.221
14,G6A C27U A43C C66U A70G,-0.426
15,G1A U2G G6U C46U A70G C71U,-0.257
16,G1A U2G G6A A43C,-0.238
17,G1A G6U C46U C66A A69G A70G,-0.158
18,G1A G6U C46U C66A A69G A70U,-0.106
19,U2G C27U A43C C46U C66A A70G C71U,-0.162
20,U2C G6A C27U A43C C46U C66A A70G C71U,-0.0721
21,G1A U2G G6U C27U C66A A70G C71U,-0.287
22,U2C G6A C27U C46U A69G C71U,-0.172
23,U2C G6A C46U A69G A70U,-0.084
24,G6U C27U A43C C46U C66A A69G,-0.0652

row,Variant,yeast fitness (ln)
1,U2C G6A C27U C46U C66A C71U,-0.101
2,G1A G6U C46U C66A,-0.0835
3,G1A U2C C27U A43C C46U A70G C71U,-0.012
4,U2C G6U C46U C66U A70G,-0.0115
5,C27U A43C C46U C66A,-0.0786
6,G6A C66U,-0.0046
7,U2G A43C A70G,-0.182
8,U2G A43C A70U,-0.00614
9,G1A U2C A43C C46U A69G A70U C71U,-0.384
10,U2G G6A C27U A69G C71U,-0.268
11,U2G C66U A69G,-0.195
12,U2G G6U A43C C46U A70G C71U,-0.229
13,G1A U2C C27U A43C C46U A69G A70G,-0.178
14,U2G G6A C27U C66A A69G A70U,-0.287
15,U2G G6U A43C C46U C66U A70G C71U,-0.241
16,G1A U2G C27U A43C C46U C66A A69G A70U C71U,-0.456
17,G6U C46U C66A,0.00404
18,G1A U2G G6A A43C C46U A70U,-0.165
19,U2G G6U A43C C46U C66A,-0.205
20,G1A U2G G6A A43C C46U A70U C71U,-0.14
21,G1A U2G A43C C71U,-0.129
22,U2G G6A C46U,-0.0244
23,G1A U2G G6A A43C C46U C66A A69G A70U C71U,-0.286
24,G1A A69G C71U,-0.0087

row,Variant,yeast fitness (ln)
1,G6U C66A A70U,-0.0008
2,G1A U2G G6U C27U A70G,-0.274
3,G1A U2C G6U C27U C46U A70G C71U,-0.203
4,U2G G6U C27U A43C C46U C66A A69G C71U,-0.352
5,G6U C27U A43C C46U C66A A70G,-0.123
6,U2G G6A C27U C46U C66A C71U,-0.213
7,C46U A69G A70U,-0.0401
8,U2G C27U A70U,-0.0184
9,G6U A43C C46U C66U C71U,-0.254
10,G1A U2C G6U C27U A43C C46U C66U A69G A70U C71U,-0.398
11,U2C C27U A69G C71U,-0.102
12,C27U C66A A70U,-0.0748
13,G6U C46U A69G C71U,-0.194
14,G1A G6A C27U C66U A70U,-0.431
15,G6A C27U A43C C46U C66A A70G C71U,-0.296
16,G1A A43C C46U C66U A70G,-0.1
17,G6A C46U C66A A70U C71U,-0.211
18,U2C G6U C66A A70U,0.0021
19,U2C G6U C66A A70G,-0.0114
20,G1A G6A C27U C66U A69G A70G C71U,-0.442
21,G1A U2G G6U C27U A43C C46U C66A A70U,-0.309
22,G6A A43C C46U C66U A69G A70G C71U,-0.24
23,G1A U2C C27U,-0.0512
